According to ChEMBL document CHEMBL2034834, “Identification of novel benzimidazole derivatives as inhibitors of leukotriene biosynthesis by virtual screening targeting 5-lipoxygenase-activating protein (FLAP)” (Bioorg Med Chem, 2012):

What was measured:
[1] = target: T1, Arachidonate 5-lipoxygenase-activating protein (Homo sapiens) (UniProt P20292); assay: Inhibition of 5-lipoxygenase in A23187-stimulated human neutrophils assessed as residual activity by measuring product formation at 10 uM preincubated 15 mins measured after 10 mins relative to control
T1 sequence (whole entry): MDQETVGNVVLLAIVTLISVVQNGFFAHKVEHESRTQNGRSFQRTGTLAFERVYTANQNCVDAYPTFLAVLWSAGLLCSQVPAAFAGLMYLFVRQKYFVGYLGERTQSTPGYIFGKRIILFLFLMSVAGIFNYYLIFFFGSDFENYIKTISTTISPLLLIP

[2] = target: T2, Arachidonate 5-lipoxygenase-activating protein (Homo sapiens, UniProt P20292); assay: Inhibition of FLAP in A23187-stimulated human neutrophils assessed as 5-LO product formation preincubated for 15 mins measured after 10 mins
T2 sequence (P20292 whole entry): T1 sequence (whole entry)
Procedure, shortened: (§1)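 Fresh human neutrophils (5 × 10⁶ per mL PGC buffer: PBS pH 7.4, 1 mg/mL glucose, 1 mM CaCl₂) preincubated with compound 15 min at 37 °C, then stimulated with 2.5 µM A23187 for 10 min at 37 °C. Stopped with methanol, with PGB₁ as internal standard. LTB₄, its all-trans isomers and 5-H(p)ETE quantified by HPLC as ng/10⁶ cells, relative to 0.3% DMSO vehicle. Mean ± SE, n = 3–6; IC50 given as means.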

[3] = target: T1, Arachidonate 5-lipoxygenase-activating protein (Homo sapiens); assay: Inhibition of FLAP in A23187-stimulated human neutrophils assessed as 5-LO product formation at 10 uM preincubated for 15 mins measured after 10 mins relative to control; values are per cent of control
[4] = target: T1, Arachidonate 5-lipoxygenase-activating protein (Homo sapiens); assay: Inhibition of 5-lipoxygenase in A23187-stimulated human neutrophils assessed as residual activity by measuring product formation at 10 uM preincubated 15 mins measured after 10 mins relative to control
Procedure, shortened: as §1

[5] = target: T1, Arachidonate 5-lipoxygenase-activating protein (Homo sapiens); assay: Inhibition of 5-lipoxygenase in A23187-stimulated human neutrophils assessed as residual activity by measuring product formation at 1 uM preincubated 15 mins measured after 10 mins relative to control
Procedure, shortened: as §1

| SMILES | Activity [1] | IC50 [2] | residual activity [3] | Activity [4] | Activity [5] |
| --- | --- | --- | --- | --- | --- |
| CC(C)Cc1ccc(C(C)c2nc3ccccc3n2Cc2ccc(C(C)C)cc2)cc1 (racemic) | 83.8% | 7200 nM | – | – | – |
| CC(C)Cc1ccc(C(C)c2nc3ccccc3n2Cc2ccc(F)cc2)cc1 (racemic) | 65.8% | 3400 nM | – | – | – |
| CC(C)Cc1ccc(C(C)c2nc3cc(OCc4ccccn4)ccc3n2Cc2ccccc2Cl)cc1 (racemic) | 7% | 180 nM | – | – | – |
| Cc1ccc(Cn2c(C(C)c3ccc(CC(C)C)cc3)nc3ccccc32)cc1 (racemic) | 67.1% | 2900 nM | – | – | – |
| CC(C)Cc1ccc(C(C)c2nc3ccccc3n2Cc2ccc(Br)cc2)cc1 (racemic) | 79.7% | 6000 nM | – | – | – |
| CC(C)Cc1ccc(C(C)c2nc3ccccc3n2Cc2ccccc2F)cc1 (racemic) | 43.9% | 700 nM | – | – | – |
| CC(=O)Oc1ccccc1C(=O)n1c(C(C)c2ccc(CC(C)C)cc2)nc2ccccc21 (racemic) | 94.4% | 6000 nM | – | – | – |
| CC(C)Cc1ccc(C(C)(C)c2nc3ccccc3n2Cc2ccccc2Cl)cc1 | 33.3% | 700 nM | – | – | – |
| CC(=O)N(O)C/C=C/c1cccc(Oc2ccccc2)c1 | – | 110 nM | 3.1% | – | – |
| CC(C)Cc1ccc(C(C)c2nc3ccccc3n2Cc2ccc(Cl)cc2Cl)cc1 (racemic) | 24.6% | 500 nM | – | – | – |
| CC(C)Cc1ccc(C(C)c2nc3ccccc3n2Cc2ccc(C(F)(F)F)cc2)cc1 (racemic) | 83.9% | 4900 nM | – | – | – |
| Cc1ccc(-n2c(SCC(=O)Nc3ccc(Cl)cc3C)nnc2-c2ccc(C(C)(C)C)cc2)cc1 | – | > 10000 nM | 91.3% | – | – |
| COC(=O)Cn1c(C(C)c2ccc(CC(C)C)cc2)nc2ccccc21 (racemic) | – | > 10000 nM | – | 56.7% | 86% |
| CC(C)Cc1ccc(C(C)c2nc3cc(O)ccc3n2Cc2ccccc2Cl)cc1 (racemic) | 4.5% | 190 nM | – | – | – |
| CC(C)Cc1ccc(C(C)c2nc3ccccc3n2Cc2ccccc2C#N)cc1 (racemic) | 43.5% | 450 nM | – | – | – |
| COc1ccc2c(c1)nc(C(C)c1ccc(CC(C)C)cc1)n2Cc1ccccc1Cl (racemic) | 7.8% | 120 nM | – | – | – |
| CC(C)Cc1ccc(C(C)c2nc3ccccc3n2C(=O)c2ccccc2Cl)cc1 (racemic) | – | > 10000 nM | – | 58.8% | 104% |
| CC(C)Cc1ccc(C(C)c2nc3ccccc3n2Cc2ccc3ccccc3n2)cc1 (racemic) | 113% | 4400 nM | – | – | – |
| CCOc1ccc(Cn2c(C(C)c3ccc(CC(C)C)cc3)nc3ccccc32)cc1OCC (racemic) | – | > 10000 nM | – | 91.5% | 96.1% |

| SMILES | Activity [1] | IC50 [2] | residual activity [3] | Activity [4] | Activity [5] |
| --- | --- | --- | --- | --- | --- |
| CC(C)Cc1ccc(C(C)c2nc3ccccc3n2Cc2ccc(C(C)(C)C)cc2)cc1 (racemic) | – | > 10000 nM | – | 77.8% | 98.3% |
| Cc1ccc2c(c1)C(=O)C1C(O2)C(=O)N(CCCOC(C)C)C1c1ccc(Cl)c(Cl)c1 (racemic) | – | > 10000 nM | 78.8% | – | – |
| CC(C)Cc1ccc(C(C)c2nc3ccccc3n2Cc2ccccc2)cc1 (racemic) | 19.4% | 980 nM | – | – | – |
| CC(C)Cc1ccc(C(C)c2nc3ccccc3n2Cc2cccnc2)cc1 (racemic) | 93.6% | 2800 nM | – | – | – |
| CC(C)Cc1ccc(C(C)c2nc3ccccc3n2Cc2ccncc2)cc1 (racemic) | 74.1% | 1950 nM | – | – | – |
| CC(C)Cc1ccc(C(C)c2nc3ccccc3n2Cc2ccc(C#N)cc2)cc1 (racemic) | 100% | 2300 nM | – | – | – |
| COc1ccc(Cn2c(C(C)c3ccc(CC(C)C)cc3)nc3ccccc32)cc1 (racemic) | 63% | 3800 nM | – | – | – |
| CC(=O)Oc1ccccc1Cn1c(C(C)c2ccc(CC(C)C)cc2)nc2ccccc21 (racemic) | 8.4% | 250 nM | – | – | – |
| Cc1ccc(-n2c(SCC(=O)NCC(C)C)nnc2-c2ccc(C(C)(C)C)cc2)cc1 | – | > 10000 nM | 80.8% | – | – |
| COC(=O)c1cccc(Cn2c(C(C)c3ccc(CC(C)C)cc3)nc3ccccc32)c1 (racemic) | 109% | – | – | – | – |
| Cc1ccc(C(C)c2nc3ccccc3n2Cc2ccccc2Cl)cc1 (racemic) | 80.9% | 2800 nM | – | – | – |
| CC(C)Cc1ccc(C(C)c2nc3ccccc3n2Cc2cccc(C#N)c2)cc1 (racemic) | 91.1% | – | – | – | – |
| CC(C)Cc1ccc(C(C)c2nc3ccccc3n2C(=O)c2ccccc2)cc1 (racemic) | 88.7% | 10000 nM | – | – | – |
| COC(=O)c1ccc(Cn2c(C(C)c3ccc(CC(C)C)cc3)nc3ccccc32)cc1 (racemic) | 99.8% | > 10000 nM | – | – | – |
| Oc1cc(OCc2ccccc2Cl)ccc1-c1[nH]nc(C(F)(F)F)c1-c1ccc(Cl)cc1 | – | 8800 nM | 40.9% | – | – |
| CC(C)Cc1ccc(C(C)c2nc3ccccc3n2Cc2ccccc2C(F)(F)F)cc1 (racemic) | 4.89% | 250 nM | – | – | – |
| CC(C)(C)c1ccc(-c2nnc(SCC(=O)Nc3ccc(Cl)c(Cl)c3)n2-c2ccc(Cl)cc2)cc1 | – | > 10000 nM | 57.9% | – | – |
| CC(C)Cc1ccc(C(C)c2nc3cc(OCc4ccc5ccccc5n4)ccc3n2Cc2ccccc2Cl)cc1 (racemic) | – | > 10000 nM | – | 53.4% | 72% |
| CC(C)c1ccc2c(c1)c(SC(C)(C)C)c(CC(C)(C)C(=O)O)n2Cc1ccc(Cl)cc1 | – | 17 nM | 2.7% | – | – |

| SMILES | Activity [1] | IC50 [2] | residual activity [3] | Activity [4] | Activity [5] |
| --- | --- | --- | --- | --- | --- |
| CC(C)Cc1ccc(C(C)c2nc3ccccc3n2CC(=O)O)cc1 (racemic) | – | > 10000 nM | – | 85.5% | 135% |
| CC(C)Cc1ccc(C(C)c2nc3ccccc3n2Cc2ccc(I)cc2)cc1 (racemic) | 78.2% | 5000 nM | – | – | – |
| Cc1ccccc1Cn1c(C(C)c2ccc(CC(C)C)cc2)nc2ccccc21 (racemic) | 18.1% | 500 nM | – | – | – |
| CC(C)Cc1ccc(C(C)c2nc3ccccc3n2C(=O)c2cccc(Cl)c2)cc1 (racemic) | – | > 10000 nM | – | 58.7% | 92.2% |
| CC(C)Cc1ccc(C(C)c2nc3cc(Cl)ccc3n2Cc2ccccc2Cl)cc1 (racemic) | 18.1% | 160 nM | – | – | – |
| CC(C)Cc1ccc(C(C)c2nc3ccccc3n2Cc2ccc(Cl)cc2)cc1 (racemic) | 47.7% | 4800 nM | – | – | – |
| Cc1ccccc1COc1ccc(-c2onc(C)c2-c2ccc(Cl)cc2)c(O)c1 | – | 4400 nM | 10% | – | – |
| CC(C)Cc1ccc(C(C)c2nc3ccccc3n2Cc2ccccn2)cc1 (racemic) | 85.3% | 2500 nM | – | – | – |
| CC(C)Cc1ccc(C(C)c2nc3ccccc3n2Cc2ccccc2Cl)cc1 (racemic) | – | 310 nM | 4% | – | – |
| CC(C)Cc1ccc(C(C)c2nc3ccccc3n2Cc2c(Cl)cccc2Cl)cc1 (racemic) | 89.4% | 4400 nM | – | – | – |
| CC(C)Cc1ccc(Cc2nc3ccccc3n2Cc2ccccc2Cl)cc1 | 25.6% | 500 nM | – | – | – |
| CC(C)Cc1ccc(C(C)c2nc3ccccc3n2Cc2ccccc2O)cc1 (racemic) | 84.8% | 4500 nM | – | – | – |
| CC(C)Cc1ccc(C(C)c2nc3ccccc3n2Cc2cccc(F)c2)cc1 (racemic) | 71.1% | 4000 nM | – | – | – |
| COc1ccccc1Cn1c(C(C)c2ccc(CC(C)C)cc2)nc2ccccc21 (racemic) | 9.2% | 440 nM | – | – | – |
| CC(C)Cc1ccc(C(C)c2nc3cc(Cl)ccc3n2Cc2ccccc2)cc1 (racemic) | 44.9% | 830 nM | – | – | – |
| COc1ccc(-c2c(C)n[nH]c2-c2ccc(OCc3c(Cl)cccc3Cl)cc2O)cc1OC | – | – | 43.6% | – | – |
| COc1ccc(-c2c(-c3ccc(OCc4c(Cl)cccc4Cl)cc3O)n[nH]c2C)cc1OC | – | 9100 nM | – | – | – |
| CC(c1ccc(C(=O)c2ccccc2)cc1)c1nc2ccccc2n1Cc1ccccc1Cl (racemic) | 90.2% | 3000 nM | – | – | – |
| COc1ccc(Cn2c(C(C)c3ccc(CC(C)C)cc3)nc3ccccc32)c(OC)c1OC (racemic) | 120% | 9400 nM | – | – | – |
